In publication PMC7993273 (Clinical and Translational Science, 2021):
Where “and” joins values, the source holds several entries; their conditions need not be identical. Identical values can stand only once.

How the values were obtained:
[1] = Exposure at the 480-mg dose in HVs, study BGB-3111-106; type: in vivo, human
[2] = cited from earlier work
[3] = type: in vivo, human; details: 160 mg b.i.d.
Summary of the method: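 Final population PK model built from 4,925 plasma samples from 632 healthy volunteers and B-cell malignancy patients, on oral doses of 20–320 mg q.d. or b.i.d. Plasma levels were measured by validated HPLC-MS/MS (LLOQ 1 ng/mL). Steady-state AUCss, Cmax,ss and Cmin,ss were simulated for repeated 160 mg b.i.d. dosing, comparing 5th/95th-percentile covariate values against a median-covariate typical patient.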

Population PK model = type: in vivo, human
[4] = oral, patients with B-cell malignancies

- AUC ([3]; human, plasma, oral, 160 mg, total daily AUC, typical patient): 1.89 µg·h/mL
- Ka, final model estimate (95% CI) (Population PK model; absorption rate constant): 0.526 (0.525, 0.526) 1/hour
- D1, bootstrap estimate median (2.5–97.5 percentiles) (Population PK model; bootstrap of 1,000 datasets): 1.114 (0.974, 1.265) hour
- IIV D1, bootstrap estimate median (2.5–97.5 percentiles) (Population PK model; bootstrap of 1,000 datasets): 62.2 (51.9, 72.4)
- IIV Q/F, bootstrap estimate median (2.5–97.5 percentiles) (Population PK model; bootstrap of 1,000 datasets): 103 (83.9, 118)
- IIV Vc/F, bootstrap estimate median (2.5–97.5 percentiles) (Population PK model; bootstrap of 1,000 datasets): 39.2 (25.9, 57.8)
- IIV Vp/F, bootstrap estimate median (2.5–97.5 percentiles) (Population PK model; bootstrap of 1,000 datasets): 80.4 (58.9, 94.6)
- IOV D1, bootstrap estimate median (2.5–97.5 percentiles) (Population PK model; bootstrap of 1,000 datasets): 62.2 (51.9, 72.4)
- IOV Vc/F, bootstrap estimate median (2.5–97.5 percentiles) (Population PK model; bootstrap of 1,000 datasets): 65.9 (49.4, 76.8)
- Ka, bootstrap estimate median (2.5–97.5 percentiles) (Population PK model; bootstrap of 1,000 datasets): 0.524 (0.481, 0.591) 1/hour
- Q/F, bootstrap estimate median (2.5–97.5 percentiles) (Population PK model; bootstrap of 1,000 datasets): 25.6 (19.9, 32.3) L/hour
- Vc/F, bootstrap estimate median (2.5–97.5 percentiles) (Population PK model; bootstrap of 1,000 datasets): 115 (88.4, 151) L
- Vp/F, bootstrap estimate median (2.5–97.5 percentiles) (Population PK model; bootstrap of 1,000 datasets): 363 (274, 513) L
- CL/F (HV), bootstrap estimate median (2.5–97.5 percentiles) (Population PK model; bootstrap of 1,000 datasets, healthy volunteers): 119 (110, 127) L/hour
- CL/F (patient), bootstrap estimate median (2.5–97.5 percentiles) (Population PK model; bootstrap of 1,000 datasets, patient): 169 (162, 178) L/hour
- effect of co-administration with PPIs and other ARAs on the PKs (Population PK model; covariate analysis, patients in clinical studies): did not appear to significantly impact
- D1, final model estimate (95% CI) (Population PK model; duration of zero-order absorption into the depot compartment): 1.13 hour and 1.128 (1.125, 1.131) hour
- coefficient of variance of elimination t 1/2 (Population PK model; final population PK model): 40.0%
- CL/F (HV), final model estimate (95% CI) (Population PK model; healthy volunteers): 118 (107, 130) L/hour
- Q/F, final model estimate (95% CI) (Population PK model; human, in vivo): 26.5 L/hour and 26.5 (26.3, 26.7) L/hour
- Vc/F, final model estimate (95% CI) (Population PK model; human, in vivo): 112 L and 112 (111, 113) L
- Vp/F, final model estimate (95% CI) (Population PK model; human, in vivo): 345 L and 345 (343, 347) L
- half-life (Population PK model; human, plasma, oral): 3.44 h
- IIV D1, final model estimate (95% CI) (Population PK model; interindividual variability): 62.3 (57.1, 67.1)
- IIV Q/F, final model estimate (95% CI) (Population PK model; interindividual variability): 102 (97.8, 106)
- IIV Vc/F, final model estimate (95% CI) (Population PK model; interindividual variability): 37.1 (NA, 53.1)
- IIV Vp/F, final model estimate (95% CI) (Population PK model; interindividual variability): 86.4 (71.3, 99.3)
- IIV estimated for CL/F (Population PK model; interindividual variability): 36.7%
- IIV estimated for Vc/F (Population PK model; interindividual variability): 37.1%
- IOV Vc/F, final model estimate (95% CI) (Population PK model; interoccasion variability): 67.5 (66.8, 68.3)
Compound: C=CC(=O)N1CCC([C@@H]2CCNc3c(C(N)=O)c(-c4ccc(Oc5ccccc5)cc4)nn32)CC1 [zanubrutinib, Zanubrutinib]
- dose dependence of exposure at the 480-mg dose [1]: less than dose‐proportional increase in exposure
- systemic accumulation after multiple-dose administration ([2]; 40 mg to 320 mg q.d. and 160 mg b.i.d.): limited systemic accumulation
- dose dependence of Cmax and AUC0–∞ ([2]; doses from 40 mg to 320 mg): dose‐proportional increase
- mean terminal elimination half-life (t 1/2) [2, 4]: 2 to 4 h
- median time to peak plasma concentration (Tmax) [2, 4]: 2 h
- magnitude of effect of ALT on AUCss [3]: < 15%
- magnitude of effect of ALT on Cmax,ss [3]: < 10%
- magnitude of effect of ALT on Cmin,ss [3]: < 30%
- absorption rate constant (Population PK model; typical patient with ALT of 18 U/L): 0.526 hour^‐1
- CL/F (patient), final model estimate (95% CI) (Population PK model; typical patient with B-cell malignancy, ALT 18 U/L): 170 L/hour and 170 (169, 170) L/hour
